Reference: ChEMBL document CHEMBL1154048, “Design, synthesis and pharmacological evaluation of new 1-[3-(4-arylpiperazin-1-yl)-2-hydroxy-propyl]-3,3-diphenylpyrrolidin-2-one derivatives with antiarrhythmic, antihypertensive, and alpha-adrenolytic activity” (Eur J Med Chem, 2009)

Biological target: T1, Adrenergic receptor alpha-2 (Rattus norvegicus, UniProt P22086+P19328+P22909)
T1 sequence (P22086 whole entry): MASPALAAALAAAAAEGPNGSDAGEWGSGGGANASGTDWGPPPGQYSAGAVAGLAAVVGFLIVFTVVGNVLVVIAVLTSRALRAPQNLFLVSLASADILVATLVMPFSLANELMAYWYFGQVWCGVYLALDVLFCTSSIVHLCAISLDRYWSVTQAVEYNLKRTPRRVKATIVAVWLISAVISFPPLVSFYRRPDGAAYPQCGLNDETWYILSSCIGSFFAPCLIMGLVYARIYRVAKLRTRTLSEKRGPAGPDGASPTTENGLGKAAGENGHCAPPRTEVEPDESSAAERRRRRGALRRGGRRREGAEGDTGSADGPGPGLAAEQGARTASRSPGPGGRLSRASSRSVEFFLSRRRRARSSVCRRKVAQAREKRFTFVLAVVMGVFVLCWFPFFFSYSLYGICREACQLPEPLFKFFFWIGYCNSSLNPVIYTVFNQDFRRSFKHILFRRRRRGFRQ
T1 sequence (P19328 whole entry): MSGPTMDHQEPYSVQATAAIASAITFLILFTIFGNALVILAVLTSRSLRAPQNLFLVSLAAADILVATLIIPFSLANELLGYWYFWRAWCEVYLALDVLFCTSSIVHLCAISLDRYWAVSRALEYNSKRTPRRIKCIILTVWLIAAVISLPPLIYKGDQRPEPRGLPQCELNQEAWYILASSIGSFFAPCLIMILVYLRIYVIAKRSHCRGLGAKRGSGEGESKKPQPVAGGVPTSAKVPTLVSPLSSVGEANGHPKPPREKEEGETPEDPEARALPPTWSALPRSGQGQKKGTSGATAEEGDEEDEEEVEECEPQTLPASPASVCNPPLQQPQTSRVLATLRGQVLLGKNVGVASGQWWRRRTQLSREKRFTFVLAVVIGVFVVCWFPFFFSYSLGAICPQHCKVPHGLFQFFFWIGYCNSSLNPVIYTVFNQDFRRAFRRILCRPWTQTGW
T1 sequence (P22909 whole entry): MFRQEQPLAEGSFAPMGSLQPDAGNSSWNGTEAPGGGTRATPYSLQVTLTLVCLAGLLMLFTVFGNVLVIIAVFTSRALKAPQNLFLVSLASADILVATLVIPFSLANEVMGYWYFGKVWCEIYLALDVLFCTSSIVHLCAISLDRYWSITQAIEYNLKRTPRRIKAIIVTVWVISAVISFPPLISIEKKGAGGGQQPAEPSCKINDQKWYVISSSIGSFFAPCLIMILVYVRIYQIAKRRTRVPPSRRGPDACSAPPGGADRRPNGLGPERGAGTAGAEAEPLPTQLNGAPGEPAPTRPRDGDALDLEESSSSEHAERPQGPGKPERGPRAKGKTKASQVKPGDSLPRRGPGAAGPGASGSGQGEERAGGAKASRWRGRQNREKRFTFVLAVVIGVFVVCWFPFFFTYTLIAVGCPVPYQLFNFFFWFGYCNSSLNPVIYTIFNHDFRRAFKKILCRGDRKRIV
Experiment: Displacement of [3H]clonidine from alpha2 adrenergic receptor in rat cerebral cortex by liquid scintillation counting
Type: tissue-based
How it was run: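 Rat cerebral cortex membranes were prepared in ice-cold 50 mM Tris–HCl pH 7.6 (20 000 × g, 20 min, 0–4 °C, washed twice). They were incubated with [3H]clonidine 2 nM and seven to eight compound concentrations (10^-11–10^-4 M), with excess unlabelled clonidine defining nonspecific binding. Samples were glass-fiber filtered and counted by liquid scintillation, in duplicate. Ki was calculated by Cheng–Prusoff.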

COc1ccccc1N1CCN(CC(O)CN2CCC(c3ccccc3)(c3ccccc3)C2=O)CC1.Cl.Cl (stereo unspecified)
pKi: 6.68

Cc1ccccc1N1CCN(CC(O)CN2CCC(c3ccccc3)(c3ccccc3)C2=O)CC1.Cl.Cl (stereo unspecified)
pKi: 6.51

Cl.Cl.O=C1N(CC(O)CN2CCN(c3ccccc3C(F)(F)F)CC2)CCC1(c1ccccc1)c1ccccc1 (stereo unspecified)
pKi: 5.29

COc1ccc(N2CCN(CC(O)CN3CCC(c4ccccc4)(c4ccccc4)C3=O)CC2)cc1.Cl.Cl (stereo unspecified)
pKi: 6

Cl.Cl.O=C1N(CC(O)CN2CCN(c3ccccc3)CC2)CCC1(c1ccccc1)c1ccccc1 (stereo unspecified)
pKi: 6.64

CCOc1ccccc1N1CCN(CC(O)CN2CCC(c3ccccc3)(c3ccccc3)C2=O)CC1.Cl.Cl (stereo unspecified)
pKi: 6.38
